Data on 8 compounds can be found in ChEMBL document CHEMBL4261570, “Design, Synthesis and Preliminary Antimicrobial Evaluation of N-Alkyl Chain Tethered C-5 Functionalized Bis-Isatins” (Medchemcomm, 2017).

Active and inactive are the calls of the source. The rule behind the calls is not given here.

Series [1] relates to Lactobacillus acidophilus. In words: Toxicity in Lactobacillus acidophilus ATCC 43560 at 100 uM measured after overnight incubation by disc diffusion method. In kind it is organism-based. Conditions: in vivo. The method in brief:
(§1)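 Grown in Lactobacilli MRS at 37 °C under anaerobic conditions. Blank 6 mm discs were soaked 20 min at room temperature in a 100 μM working dilution in medium. Discs were placed on streaked agar alongside DMSO vehicle and antibiotic discs (levofloxacin, gentamicin), incubated overnight at 37 °C, and zones of inhibition measured in mm.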
In general terms: Agar diffusion results depend on both activity and mobility in agar.

Series [2] concerns Giardia intestinalis. In words: Antiparasitic activity against Giardia lamblia WB trophozoites assessed as parasite growth inhibition at 50 uM after 48 hrs by ATP bioluminescence-based CellTiter-Glo luminescent cell viability assay relative to control. In kind it is functional. Conditions: Giardia duodenalis; for inhibition of growth at 50 µM: read-out: GI. The method in brief: (§2)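 Trophozoites kept axenically in TYI-S-33 with penicillin and streptomycin. Each well held 5000 trophozoites and was incubated 48 h at 37 °C under anaerobic conditions in a GasPak pouch. Read-out was CellTiter-Glo ATP luminescence. Controls were 0.5% DMSO vehicle and 30 μM metronidazole. Primary screen at 50 μM in duplicate; hits were those above 50% inhibition. EC50 came from triplicate 8-point series (0.39–50 μM) and dose-response curves.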
(In general: Cellular ATP, detected with luciferase, serves as a proxy for viable cell number.)

In series [3] the test system is Trichomonas vaginalis. In words: Antiparasitic activity against Trichomonas vaginalis assessed as parasite growth inhibition at 50 uM after 24 hrs by hemacytometer relative to control. In kind it is functional. The conditions noted are these: read-out: GI. An outline of the steps:
(§3)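 G3 strain cultured in TYM Diamond's medium in 15 mL tubes, with compound in DMSO. Controls were untreated and 0.1% DMSO. After 24 h, cells were counted by hemacytometer and normalized to the DMSO controls. Screening was at 50 μM. IC50 came from titrations of 5–40 μM with variable-slope regression, 4 independent trials on different days, and was then re-confirmed.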

The test system of series [4] is Lacticaseibacillus rhamnosus. In words: Toxicity in Lactobacillus rhamnosus ATCC 53103 at 100 uM measured after overnight incubation by disc diffusion method. Type of series: organism-based, GG. The conditions noted are these: in vivo. An outline of the steps:
as §1

Series [5] relates to Limosilactobacillus reuteri. In words: Toxicity in Lactobacillus reuteri ATCC 23272 at 100 uM measured after overnight incubation by disc diffusion method. Type of series: organism-based. Conditions: in vivo. An outline of the steps:
as §1

The test system of the next series is Escherichia coli. The series can be described thus: Toxicity in Escherichia coli K-12 MG1655 at 100 uM measured after overnight incubation by disc diffusion method. The conditions noted are these: in vivo. In kind it is organism-based, K-12 substr. MG1655. An outline of the steps: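 Grown in Luria broth at 37 °C under aerobic conditions. Blank 6 mm discs were soaked 20 min at room temperature in a 100 μM working dilution in medium. Discs were placed on streaked agar alongside DMSO vehicle and antibiotic discs (levofloxacin, gentamicin), incubated overnight at 37 °C, and inhibition zones measured in mm.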

Series [6] has as its system Entamoeba histolytica. In words: Antiparasitic activity against Entamoeba histolytica HM-1:IMSS trophozoites assessed as parasite growth inhibition at 50 uM after 48 hrs by ATP bioluminescence-based CellTiter-Glo luminescent cell viability assay relative to control. Type of series: functional. Conditions: for inhibition of growth at 50 µM: read-out: GI. The method in brief:
as §2

For series [7], the system named is Trichomonas vaginalis. The series can be described thus: Antiparasitic activity against Trichomonas vaginalis assessed as parasite growth inhibition after 24 hrs by hemacytometer. Type of series: functional, organism-based. An outline of the steps:
as §3

Series [8] relates to Giardia intestinalis. In words: Antiparasitic activity against Giardia lamblia WB trophozoites assessed as parasite growth inhibition after 48 hrs by ATP bioluminescence-based CellTiter-Glo luminescent cell viability assay. Type of series: functional, organism-based. The conditions noted are these: Giardia duodenalis. An outline of the steps:
as §2

Series [9] deals with Aspergillus parasiticus. In words: Antifungal activity against Aspergillus parasiticus NRRL5862 assessed as fungal growth at 500 uM after 48 hrs by microtiter plate liquid bioassay (reference value: 100%). In kind it is functional. The method in brief:
(§4)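 A. parasiticus grown at 35 °C on PDA. Liquid assay in RPMI 1640, 3 × 104 to 5 × 10^4 CFU per mL, triplicate wells, 35 °C. Compounds in DMSO (<2% in media). No-treatment wells carry matched DMSO. Wells scored visually 0–4 versus the no-treatment control: 0 clear, 1 25%, 2 50%, 3 75%, 4 no reduction. Scoring follows CLSI M38-A.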

A further series deals with Naegleria fowleri. The series can be described thus: Antiparasitic activity against Naegleria fowleri KUL trophozoites assessed as parasite growth inhibition after 48 hrs by ATP bioluminescence-based CellTiter-Glo luminescent cell viability assay. Type of series: functional, organism-based. An outline of the steps: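 Strain KUL trophozoites cultured axenically in Nelson's medium with 10% FBS at 37 °C. Each well held 10 000 trophozoites, incubated under aerobic conditions without the anaerobe pouch. Read-out was CellTiter-Glo luminescence. Positive control was 50 μM amphotericin B. Hits were serially diluted in triplicate, 8 points from 0.39 to 50 μM, and EC50 was taken from dose-response curves.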

Series [10] deals with Saccharomyces cerevisiae. The series can be described thus: Antifungal activity against Saccharomyces cerevisiae BY4741 assessed as fungal growth at 500 uM after 48 hrs by microtiter plate liquid bioassay (reference value: 100%). Type of series: functional.
In series [11] the test system is Aspergillus parasiticus. The series can be described thus: Antifungal activity against Aspergillus parasiticus NRRL5862 assessed as fungal growth at 500 uM after 24 hrs by microtiter plate liquid bioassay (reference value: 100%). In kind it is functional. The method in brief:
as §4

Series [12] relates to Saccharomyces cerevisiae. In words: Antifungal activity against Saccharomyces cerevisiae BY4741 assessed as fungal growth at 500 uM after 24 hrs by microtiter plate liquid bioassay (reference value: 100%). In kind it is functional.
The subject of series [13] is Entamoeba histolytica. In words: Antiparasitic activity against Entamoeba histolytica HM-1:IMSS trophozoites assessed as parasite growth inhibition after 48 hrs by ATP bioluminescence-based CellTiter-Glo luminescent cell viability assay. Type of series: functional, organism-based. An outline of the steps: as §2
In series [14] the test system is Saccharomyces cerevisiae. In words: Antifungal activity against Saccharomyces cerevisiae BY4741 assessed as decrease in fungal survival at 500 uM after 48 to 72 hrs by YPD plate-based assay. Type of series: functional, organism-based. The method in brief:
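At the end of the 500 μM SG-liquid microtiter assay, the entire well contents were spread onto YPD recovery plates. Plates were cultured a further 48 to 72 h at 30 °C to judge fungal survival.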

As a reminder, the IC50 is the point on the concentration scale where inhibition reaches its midpoint. Regarding `O=C1C(=O)N(CCCCN2C(=O)C(=O)c3cc(Br)ccc32)c2ccccc21`, the Activity result (in series [1]; in series [4]; in series [5]; in the series with Escherichia coli) was “Non-Toxic” each time. For the same compound, the “growth inhibition (GI)” value with Giardia intestinalis [2] and in the series with Entamoeba histolytica [6] was “inactive” in each case. Further, the inhibition of growth at 50 µM with Trichomonas vaginalis [3] was 100%. Besides, in the series on Trichomonas vaginalis [7], the IC50 was 25 µM.

As to `O=C1C(=O)N(CCCN2C(=O)C(=O)c3cc(F)ccc32)c2ccccc21`, the Activity entry (in [1]; in series [4]; in [5]; with Escherichia coli) was “Non-Toxic” in each case. Moreover, the inhibition of growth at 50 µM in the series with Giardia intestinalis [2] and in the series with Trichomonas vaginalis [3] was 100% throughout. For the same compound, the “growth inhibition (GI)” value with Entamoeba histolytica [6] was “inactive”. Besides, the IC50 in the series on Giardia intestinalis [8] amounted to 28.8 µM; with Trichomonas vaginalis [7], 12.5 µM.

On to `O=C1C(=O)N(CCN2C(=O)C(=O)c3cc(Cl)ccc32)c2ccccc21`, for which the Activity in the series on Aspergillus parasiticus [9] is recorded as 100%; in series [1] it was “Non-Toxic”; in series [4], “Non-Toxic”; in series [5], “Non-Toxic”; with Saccharomyces cerevisiae [10], 50%; with Escherichia coli it was “Non-Toxic”. Besides, the results for the Activity with Aspergillus parasiticus [11] and in the series with Saccharomyces cerevisiae [12] were 100% and 25%, respectively. In addition, the IC50 was 28.3 µM in the series with Naegleria fowleri and 15 µM with Trichomonas vaginalis [7]. The inhibition of growth at 50 µM in the series with Giardia intestinalis [2] is 3.82%; with Trichomonas vaginalis [3], 78.8%; in the series on Entamoeba histolytica [6], 73.6%.

As to `Cc1ncc([N+](=O)[O-])n1CCO` [METRONIDAZOLE], the values for the IC50 in the series with Entamoeba histolytica [13] and in the series on Giardia intestinalis [8] were 5 µM and 6.4 µM, respectively.

Take `O=C1C(=O)N(CCCCCCCCBr)c2ccccc21`: the Activity in the series with Aspergillus parasiticus [9] was 100%; in series [1] it was “Non-Toxic”; in series [4], “Non-Toxic”; in [5], “Non-Toxic”; in the series on Saccharomyces cerevisiae [10], 0%; in the series with Escherichia coli, “Non-Toxic”. The Activity with Aspergillus parasiticus [11] is reported as 75 - 100%; in the series on Saccharomyces cerevisiae [12], 0%. In addition, the inhibition of growth at 50 µM in the series on Giardia intestinalis [2] and in the series on Trichomonas vaginalis [3] was 100% throughout. In addition, the result in the series with Saccharomyces cerevisiae [14] was inactive. The “growth inhibition (GI)” value in the series with Entamoeba histolytica [6] was “inactive”. Besides, the IC50 with Giardia intestinalis [8] was 18.4 µM.

Consider `O=C1C(=O)N(CCCCCCBr)c2ccccc21`, for which the Activity is 100% in the series on Aspergillus parasiticus [9]; “Non-Toxic” in series [1]; “Non-Toxic” in series [4]; “Non-Toxic” in [5]; 0% with Saccharomyces cerevisiae [10]; “Non-Toxic” with Escherichia coli. Also, the Activity in the series on Aspergillus parasiticus [11] is 75 - 100%; with Saccharomyces cerevisiae [12], 0%. The inhibition of growth at 50 µM with Giardia intestinalis [2] is 98.9%; in the series on Trichomonas vaginalis [3] it was 86.6%. The outcome with Saccharomyces cerevisiae [14] was inactive. The “growth inhibition (GI)” value with Entamoeba histolytica [6] was “inactive”. Further, the IC50 in the series on Giardia intestinalis [8] stood at 24.4 µM.

Regarding `O=C1C(=O)N(CCCN2C(=O)C(=O)c3cc(Br)ccc32)c2ccccc21`, the Activity is 100% in the series with Aspergillus parasiticus [9]; “Non-Toxic” in series [1]; “Non-Toxic” in series [4]; “Non-Toxic” in [5]; 50% in the series on Saccharomyces cerevisiae [10]; “Non-Toxic” with Escherichia coli. Further, the Activity in the series on Aspergillus parasiticus [11] was found to be 100%; in the series with Saccharomyces cerevisiae [12], 25%. For the same compound, the inhibition of growth at 50 µM worked out at 19.3% in the series with Giardia intestinalis [2] and 100% in the series on Trichomonas vaginalis [3]. In addition, in the series with Entamoeba histolytica [6], the “growth inhibition (GI)” value was “inactive”. Also, the IC50 in the series with Trichomonas vaginalis [7] is 3.72 µM.

Regarding `O=C1C(=O)N(CCCCCBr)c2ccccc21`, the Activity is given as 100% in the series with Aspergillus parasiticus [9]; “Non-Toxic” in [1]; “Non-Toxic” in series [4]; “Non-Toxic” in series [5]; 50% in the series with Saccharomyces cerevisiae [10]; “Non-Toxic” in the series with Escherichia coli. Also, the Activity is reported as 75 - 100% in the series with Aspergillus parasiticus [11] and 0% in the series on Saccharomyces cerevisiae [12]. In addition, the figures for the inhibition of growth at 50 µM in the series on Giardia intestinalis [2], in the series with Trichomonas vaginalis [3] and with Entamoeba histolytica [6] were 25.8%, 71.4% and 100%, respectively. The IC50 in the series with Entamoeba histolytica [13] came to 23 µM.
